The nature of experiment [1]: inhibitors of TNFa-induced NFkB p65 translocation, primary screen, imaging, HUVEC, MLSMR starter and 10KST1 sets (AID 438;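 active = inhibition above 20% together with a positive visual image hit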;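 also: compound added about 3h40 before a 20 min TNFalpha stimulation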;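 as to inhibition: signal is the nuclear over cytoplasmic p65 intensity ratio per well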). Conditions: HUVEC TNFa-induced p65 nuclear translocation; cell count: measured here: nuclei count (cytotoxicity indicator), at 2.08 µM; inhibition: at 2 µM, stronger effect = higher value, 0% TNFa-plus-vehicle, 100% no-TNFa wells.
Experiment [2] can be described thus: inhibitors of mutant huntingtin aggregation, primary screen, imaging, exon1htt(103Q)mCFP cells, high-content imaging (AID 483;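 active = visual image review flags a hit and inhibition of aggregation exceeds 20%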;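 also: compound exposure lasted 3 days before fixation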;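 as to nuclei count: percent of the per-plate median nuclei count of sample wells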). Conditions: exon1htt(103Q)mCFP cell line, aggregate imaging, at 2 µM; inhibition of aggregation: stronger effect = higher value; nuclei count: measured here: cell count, toxicity.
Experiment [3] can be described thus: inhibitors of E-selectin induction by TNFa, primary screen, imaging, HUVEC, immunofluorescence, MLSMR starter and 10KST1 sets (AID 487;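 active = visually confirmed hit in the image check and inhibition above 20%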;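 as to inhibition: signal is fraction of cell area covered by stained E-selectin grains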;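 as to nuclei count: 100% = median nuclei count of all wells on the same plate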). Conditions: HUVEC TNFalpha-induced E-selectin immunofluorescence imaging, at 2 µM; inhibition: stronger effect = higher value; nuclei count: measured here: cell number, toxicity.
Experiment [4] deals with Voltage-gated potassium channel subunit beta-2 (Rattus norvegicus) (UniProt P62483). Kind of experiment: KvBeta enzyme negative modulators, primary screen, biochemical, NADPH fluorescence (AID 622;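 active = fluorescence slope higher than the sample average by over 3 SD, cut at about -0.22 in these data, passing the limit was not always enough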;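 also: slope of raw intensity against log time taken from 70 to 1610 s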). Conditions: recombinant KvBeta, 4-cyanobenzaldehyde reduction, at 10 µM, stronger effect = higher value.
Experiment [5] shares this target. Kind of experiment: KvBeta positive modulators, primary screen, biochemical, NADPH fluorescence (AID 623;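 active = NADPH fluorescence slope more negative than the mean of all samples by about 3 SD, 99.7% confidence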;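 also: fluorescence intensity change per second fitted from 20 to 320 s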). The following applies: Recombinant KvBeta, NADPH fluorescence decrease slope, 10 min; at 10 µM; stronger effect = lower value.
The target in experiment [6] is Muscarinic acetylcholine receptor M4 (Homo sapiens) (UniProt P08173). Kind of experiment: compounds altering M4/GIRK thallium flux, either direction, primary screen, M4 allosteric agonist project, cell-based, HEK293 M4/GIRK, BTC-AM (AID 625;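 active = fluorescence slope after compound addition differing from the mean of all tested samples at 99.7% confidence, mostly higher but some lower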;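 also: thallium influx through GIRK channels coupled to M4 in HEK293 cells with BTC-AM dye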). The following applies: at 10 µM, actives lie on both sides. A digest of the protocol: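 System: HEK293 cells with M4 receptor and GIRK channels | Incubation: Cells overnight at 37 °C, BTC-AM loading 1 h, reads 2 min total | Technique: Kinetic BTC-AM fluorescence sampled at 1 Hz, 10 s pre-addition baseline | Measure: Post-addition slope, 15–24 s, of baseline-normalized fluorescence | Control set: Carbachol positive, DMSO negative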

A short description of experiment [7]: inhibitors of Sendai virus-induced IRF3 signaling, primary screen, TLR/RLR signaling modifier project, cell-based, Sendai virus stimulus, luciferase, 10K MLSCN set (AID 602276).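 Also: firefly luciferase from ISG56 promoter only with Renilla not read in this screen; 0% = Sendai virus plus DMSO and 100% = medium plus DMSO without virus.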 The following applies: HEK293 RL24 IRF3 luciferase reporter, at 10 µM, stronger effect = higher value. Background: In a reporter assay the amount or activity of a reporter protein is the signal.

Experiment [8] is described as follows: inhibitors of poly I:C-induced TLR3 signaling, primary screen, cell-based, poly I:C stimulus, luciferase, 10K MLSCN set (AID 602277;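 active = inhibition of the reporter signal at or above 50%; inactive = inhibition below 50%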). The following applies: HEK293-TLR3 RL24 IRF3 luciferase reporter, at 10 µM, stronger effect = higher value.

Consider 14 compounds from PubChem BioAssay.

Calls of active or inactive are those of the source.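 The calls were made as follows, unless noted: active = inhibition at or above 50% at 10 µM; inactive = inhibition below 50%.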

Chain of Muscarinic acetylcholine receptor M4 (Homo sapiens) (P08173 whole entry, looked up): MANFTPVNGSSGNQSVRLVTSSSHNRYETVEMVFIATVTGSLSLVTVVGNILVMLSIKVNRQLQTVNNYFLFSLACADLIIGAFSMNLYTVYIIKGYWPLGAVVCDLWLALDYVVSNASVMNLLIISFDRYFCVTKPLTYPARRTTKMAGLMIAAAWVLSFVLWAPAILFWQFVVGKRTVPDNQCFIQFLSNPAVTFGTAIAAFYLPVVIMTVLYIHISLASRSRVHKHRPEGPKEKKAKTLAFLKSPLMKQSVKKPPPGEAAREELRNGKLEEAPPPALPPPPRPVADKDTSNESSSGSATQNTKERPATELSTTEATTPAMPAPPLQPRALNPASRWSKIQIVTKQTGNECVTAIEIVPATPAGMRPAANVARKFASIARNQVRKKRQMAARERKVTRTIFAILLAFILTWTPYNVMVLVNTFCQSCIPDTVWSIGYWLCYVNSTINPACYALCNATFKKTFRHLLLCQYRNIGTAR
Chain of Voltage-gated potassium channel subunit beta-2 (Rattus norvegicus) (P62483 whole entry, looked up): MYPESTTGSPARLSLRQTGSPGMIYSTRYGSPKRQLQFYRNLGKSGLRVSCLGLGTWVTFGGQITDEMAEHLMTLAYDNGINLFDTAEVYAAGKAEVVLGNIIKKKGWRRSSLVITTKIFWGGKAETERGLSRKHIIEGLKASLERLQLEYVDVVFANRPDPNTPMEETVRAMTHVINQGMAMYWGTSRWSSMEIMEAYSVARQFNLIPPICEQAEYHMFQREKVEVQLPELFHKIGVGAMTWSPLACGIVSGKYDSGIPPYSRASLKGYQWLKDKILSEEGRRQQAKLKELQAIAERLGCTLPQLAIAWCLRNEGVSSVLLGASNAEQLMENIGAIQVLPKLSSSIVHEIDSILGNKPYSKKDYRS

What is called inhibition is the drop in the measured response relative to a control, in per cent. As for `COc1oc(-c2ccccc2)nc1C(F)(F)F`, in experiment [1], the cell count amounted to 353. Further, the inhibition in experiment [1] is 4.1% (inactive); in experiment [3] it was -15.8% (inactive); in experiment [7], 3.7% (inactive); in experiment [8] it was 12.2% (inactive). For the same compound, in experiment [2], the inhibition of aggregation is 0.7% (inactive). Also, the nuclei count in experiment [2] turned out to be 106%; in experiment [3] it was 116%. In addition, the results for the fluorescence slope in experiment [4] and in experiment [6] were -0.473 (inactive) and 0.00537 (inactive), respectively. For the same compound, the NADPH fluorescence slope in experiment [5] was -3.2e-05 (inactive).

For the compound `CN(C)CCCNC(=O)CCC1CCCCC1`, the cell count in experiment [1] was determined as 333. Besides, the inhibition in experiment [1] was -12.5% (inactive); in experiment [3], -132% (inactive); in experiment [7], 12% (inactive); in experiment [8], 21.1% (inactive). In addition, the inhibition of aggregation in experiment [2] is -4% (inactive). The nuclei count in experiment [2] was 103%; in experiment [3], 110%. Further, the fluorescence slope is -0.277 (inactive) in experiment [4] and 0.00526 (inactive) in experiment [6]. Besides, the NADPH fluorescence slope in experiment [5] is -3.7e-05 (inactive).

For the compound `O=C(CSc1nnc2sc3ccccc3n12)c1ccco1`, the cell count in experiment [1] stood at 308. For the same compound, the inhibition in experiment [1] was 1.9% (inactive); in experiment [3], 19.6% (inactive); in experiment [7], -17.8% (inactive); in experiment [8], -83.7% (inactive). The inhibition of aggregation in experiment [2] is 23.4% (inactive). In addition, the nuclei count in experiment [2] was determined as 83.3%; in experiment [3] it was 91.6%. The fluorescence slope in experiment [4] was -0.293 (inactive); in experiment [6], 0.00582 (inactive). In addition, in experiment [5], the NADPH fluorescence slope is -5e-05 (inactive).

On to `COc1cc(CC(=O)NCc2ccc3c(c2)OCO3)cc(OC)c1OC`, for which the cell count in experiment [1] is 698. For the same compound, the inhibition in experiment [1] was -7.8% (inactive); in experiment [3], -43.8% (inactive); in experiment [7], 6.85% (inactive); in experiment [8] it was 10.7% (inactive). Further, the inhibition of aggregation in experiment [2] was -5.2% (inactive). In addition, the nuclei count in experiment [2] amounted to 142%; in experiment [3], 124%. The fluorescence slope was -0.519 (inactive) in experiment [4] and 0.00565 (inactive) in experiment [6]. Moreover, in experiment [5], the NADPH fluorescence slope is -0.000135 (inactive).

As to `CCS(=O)(=O)Nc1ccc(C(=O)CC2(O)C(=O)Nc3ccccc32)cc1` (centres undefined), the cell count in experiment [1] stood at 602. Moreover, the inhibition is -11.9% (inactive) in experiment [1], 11.8% (inactive) in experiment [3], 14.3% (inactive) in experiment [7] and 18.7% (inactive) in experiment [8]. In addition, the inhibition of aggregation in experiment [2] is -19.6% (inactive). In addition, the figures for the nuclei count in experiment [2] and in experiment [3] were 110% and 107%, respectively. Besides, the fluorescence slope was -0.521 (inactive) in experiment [4] and 0.00663 (inactive) in experiment [6]. Further, the NADPH fluorescence slope in experiment [5] was 0.000137 (inactive).

Consider `CC(Oc1ccc(Br)cc1)C(=O)N1CCc2ccccc21` (centres undefined), for which the cell count in experiment [1] is 406. The inhibition in experiment [1] was 6.3% (inactive); in experiment [3] it was -97.2% (inactive); in experiment [7], -4.76% (inactive); in experiment [8] it was -9.35% (inactive). In addition, the inhibition of aggregation in experiment [2] is 22.4% (inactive). Besides, the nuclei count in experiment [2] was determined as 104%; in experiment [3], 119%. Further, the fluorescence slope in experiment [4] is -0.486 (inactive); in experiment [6] it was 0.00581 (inactive). The NADPH fluorescence slope in experiment [5] is 5.9e-05 (inactive).

For `CCCSc1nc2c(c(=O)[nH]c(=O)n2C)n1CCc1ccccc1`, the cell count in experiment [1] came out at 413. In addition, the inhibition is 11.9% (inactive) in experiment [1], -76.3% (inactive) in experiment [3], 17.9% (inactive) in experiment [7] and 4.39% (inactive) in experiment [8]. Besides, the inhibition of aggregation in experiment [2] was 0.6% (inactive). Besides, the nuclei count amounted to 107% in experiment [2] and 110% in experiment [3]. Also, the fluorescence slope in experiment [4] is -0.507 (inactive); in experiment [6] it was 0.00465 (inactive). The NADPH fluorescence slope in experiment [5] was -3.4e-05 (inactive).

On to `COc1ccccc1N1CCN(c2nc3ccccc3nc2C(C#N)C(=O)OC(C)C)CC1` (centres undefined), for which the cell count in experiment [1] came to 518. For the same compound, the inhibition in experiment [1] was 1% (inactive); in experiment [3], -72.9% (inactive); in experiment [7], -13.1% (inactive); in experiment [8], -6.25% (inactive). For the same compound, the inhibition of aggregation in experiment [2] was -12.2% (inactive). Further, the nuclei count in experiment [2] is 119%; in experiment [3], 191%. The fluorescence slope in experiment [4] is -0.523 (inactive); in experiment [6], 0.00467 (inactive). In experiment [5], the NADPH fluorescence slope is -0.000323 (inactive).

As for `CCCCC(NC(C)=O)c1nc2ccccc2n1CCC` (centres undefined), the cell count in experiment [1] amounted to 294. The inhibition in experiment [1] was -3.7% (inactive); in experiment [3] it was 37.8% (inactive); in experiment [7], 22.7% (inactive); in experiment [8] it was 16.8% (inactive). The inhibition of aggregation in experiment [2] was 24.6% (inactive). For the same compound, the nuclei count in experiment [2] was determined as 82.4%; in experiment [3], 94.3%. Besides, the values for the fluorescence slope in experiment [4] and in experiment [6] were -0.454 (inactive) and 0.00541 (inactive), respectively. Moreover, in experiment [5], the NADPH fluorescence slope is -2.6e-05 (inactive).

In the case of `CCOC(=O)c1ccc(NC(=O)CC2SC(=NC)N(C)C2=O)cc1` (centres undefined), the cell count in experiment [1] came out at 401. The inhibition in experiment [1] was 14.6% (inactive); in experiment [3], -14.5% (inactive); in experiment [7], 13.7% (inactive); in experiment [8], 17.7% (inactive). For the same compound, the inhibition of aggregation in experiment [2] was -8.2% (inactive). For the same compound, the values for the nuclei count in experiment [2] and in experiment [3] were 103% and 110%, respectively. Moreover, the results for the fluorescence slope in experiment [4] and in experiment [6] were -0.48 (inactive) and 0.00547 (inactive), respectively. In experiment [5], the NADPH fluorescence slope is -5.8e-05 (inactive).

Turning to `C=C(C)Cn1c(CCNC(=O)CC)nc2ccccc21`, in experiment [1], the cell count is 494. The inhibition in experiment [1] was -28.5% (inactive); in experiment [3] it was -107% (inactive); in experiment [7] it was 9.76% (inactive); in experiment [8] it was 14.1% (inactive). The inhibition of aggregation in experiment [2] was 1.3% (inactive). Besides, the values for the nuclei count in experiment [2] and in experiment [3] were 101% and 112%, respectively. Further, the fluorescence slope in experiment [4] is -0.433 (inactive); in experiment [6], 0.00575 (inactive). In addition, the NADPH fluorescence slope in experiment [5] is -6.1e-05 (inactive).

As for `CC(C(=O)N1CCCCC1)n1sc2ccccc2c1=O` (centres undefined), the cell count in experiment [1] came to 355. The inhibition is -10.8% (inactive) in experiment [1], -96.4% (inactive) in experiment [3], -14.1% (inactive) in experiment [7] and -35.6% (inactive) in experiment [8]. In addition, the inhibition of aggregation in experiment [2] is -13.5% (inactive). Also, the nuclei count came to 111% in experiment [2] and 109% in experiment [3]. The fluorescence slope was -0.479 (inactive) in experiment [4] and 0.00498 (inactive) in experiment [6]. The NADPH fluorescence slope in experiment [5] was -0.000258 (inactive).

Consider `Cc1c(C(=O)O)sc2ncn(C)c(=O)c12`, for which the cell count in experiment [1] is 745. Further, the inhibition was 2.8% (inactive) in experiment [1], 21% (inactive) in experiment [3], 2.12% (inactive) in experiment [7] and -1.59% (inactive) in experiment [8]. For the same compound, the inhibition of aggregation in experiment [2] was -9% (inactive). Also, the values for the nuclei count in experiment [2] and in experiment [3] were 116% and 106%, respectively. Besides, the figures for the fluorescence slope in experiment [4] and in experiment [6] were -0.553 (inactive) and 0.00525 (inactive), respectively. In experiment [5], the NADPH fluorescence slope was -2.2e-05 (inactive).

Consider `COC(=O)c1c(C)oc2ccc(NS(=O)(=O)c3cccs3)cc12`, for which the cell count in experiment [1] was 435. Besides, the inhibition was 3.4% (inactive) in experiment [1], -85.7% (inactive) in experiment [3], 20.8% (inactive) in experiment [7] and 10.9% (inactive) in experiment [8]. For the same compound, the inhibition of aggregation in experiment [2] was 1.4% (inactive). The nuclei count was 99.1% in experiment [2] and 114% in experiment [3]. Moreover, the results for the fluorescence slope in experiment [4] and in experiment [6] were -0.534 (inactive) and 0.0032 (inactive), respectively. In experiment [5], the NADPH fluorescence slope is -8.8e-05 (inactive).
